# Test results from ChEMBL document CHEMBL1149253, “Effects of indole fatty alcohols on the differentiation of neural stem cell derived neurospheres” (J Med Chem, 2004).
# The source made the active and inactive calls. The rule behind the calls is not given here.
# Legend:
# [1] = Differentiation activity of neural stem cell derived neurosphere into neurons at 10 nM after 3 days relative to control; format: functional, Homo sapiens
# Procedure, shortened: (§1)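 Dissociated neurospheres proliferated for 3 days, then 50–100 spheres were plated on polyornithine coverslips to differentiate, with EGF reduced to 2 ng/mL. Compound (ethanol stock, 0.1% ethanol final; ethanol-only control) was added at plating, or daily at 10 nM in proliferation, differentiation or both phases. Spheres were fixed in 4% PFA and immunostained for MAP2/TUJ1 (neurons) and GFAP (astrocytes). Confocal counts were expressed as % of TO-PRO-3-stained cells; >10 spheres per condition, 3–4 independent experiments.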
# [2] = Hydroxyl radical scavenging activity after 2 hrs by ABTS competition assay; format: functional
# Procedure, shortened: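 In the ABTS competition assay, hydroxyl radicals oxidize ABTS to ABTS•+, read by absorbance at 405 nm. IC50 is the concentration giving 50% decrease in ABTS•+ formed. Values are means of triplicate determinations.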
# Homo sapiens [3] = species on record: Homo sapiens; assay: Effect on neural stem cell derived neurospheres assessed as differentiation into astrocytes at 10 nM after 3 days; format: functional; procedure, shortened: as §1
# Homo sapiens [4] = species on record: Homo sapiens; assay: Mitotic effect on neuronal precursors in neural stem cell derived neurospheres assessed by BrdU incorporation; format: functional
# [5] = Decrease in Notch1 mRNA expression in neural stem cell derived neurospheres during differentiation phase at 10 nM by semi-quantitative RT-PCR; format: functional; parameters: scale not given: the % may be the effect or the level left; conditions: Homo sapiens
# Procedure, shortened: (§2)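 Neurospheres were treated with or without compound at 10 nM during the differentiation phase. Total RNA was then isolated. cDNA was made from 3 μg RNA with M-MLV reverse transcriptase and random hexamers at 37 °C for 1 h. One-tenth of the cDNA was amplified by Taq PCR with gene-specific Notch primers, using GAPDH as internal control (94/55/72 °C, 30 s each). Products were resolved on a 1% agarose gel with ethidium bromide.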
# [6] = Decrease in Notch2 mRNA expression in neural stem cell derived neurospheres during differentiation phase at 10 nM by semi-quantitative RT-PCR; format: functional; parameters: scale not given: the % may be the effect or the level left; conditions: Homo sapiens; procedure, shortened: as §2
# [7] = Decrease in Notch3 mRNA expression in neural stem cell derived neurospheres during differentiation phase at 10 nM by semi-quantitative RT-PCR; format: functional; parameters: scale not given: the % may be the effect or the level left; conditions: Homo sapiens; procedure, shortened: as §2
# [8] = Decrease in Notch4 mRNA expression in neural stem cell derived neurospheres during differentiation phase at 10 nM by semi-quantitative RT-PCR; format: functional; parameters: scale not given: the % may be the effect or the level left; conditions: Homo sapiens; procedure, shortened: as §2
# [9] = Effect on neural stem cell derived neurospheres during proliferation phase assessed as increase in number of MAP2 positive cells at 10 nM after 3 days; format: functional, Homo sapiens; procedure, shortened: as §1
# [10] = Effect on neural stem cell derived neurospheres during differentiation phase assessed as increase in number of MAP2 positive cells at 10 nM after 3 days; format: functional, Homo sapiens; procedure, shortened: as §1
# [11] = Effect on neural stem cell derived neurospheres during proliferation and differentiation phase assessed as increase in number of MAP2 positive cells at 10 nM; format: functional, Homo sapiens; procedure, shortened: as §1
IC50 [2],Structure (SMILES),Activity [1],further results
–,OCCCCCCCCCCCCCCCCc1c[nH]c2ccccc12,144%,–
–,COc1ccc2[nH]cc(CCCCCCCCCCCCCCO)c2c1,143%,–
–,COc1cccc2[nH]cc(CCCCCCCCCCCCCCCCCCO)c12,110%,–
–,COc1ccc2c(CCCCCCCCCCO)c[nH]c2c1,110%,–
–,COc1cccc2[nH]cc(CCCCCCCCCCCCCCO)c12,118%,–
–,COc1ccc2c(CCCCCCCCCCCCCCCCCCO)c[nH]c2c1,156%,–
–,CC1=C(CCCCCCCCCCCCCCCO)C(C)(C)CCC1=O,–,Activity [2]: inactive
–,COc1ccc2[nH]cc(CCCCCCCCCCO)c2c1,109%,–
–,COc1ccc2c(CCCCCCCCCCCCO)c[nH]c2c1,67%,–
17 µM,COc1ccc2[nH]cc(CCCCCCCCCCCCCCCCO)c2c1OC,118%,–
–,OCCCCCCCCCCc1c[nH]c2ccccc12,115%,–
–,COc1cccc2[nH]cc(CCCCCCCCCCO)c12,95%,–
–,OCCCCCCCCCCCCc1c[nH]c2ccccc12,124%,–
–,OCCCCCCCCCCCCCCc1c[nH]c2ccccc12,118%,–
26 µM,COc1cccc2c(CCCCCCCCCCCCCCCCO)c[nH]c12,–,–
34 µM,COc1cc2[nH]cc(CCCCCCCCCCCCCCCCO)c2cc1OC,113%,–
–,COc1ccc2[nH]cc(CCCCCCCCCCCCO)c2c1,108%,–
–,COc1cccc2[nH]cc(CCCCCCCCCCCCO)c12,98%,–
211 µM,COc1ccc2[nH]cc(CCNC(C)=O)c2c1 [MELATONIN],119%,–
34 µM,COc1ccc2[nH]cc(CCCCCCCCCCCCCCCCO)c2c1,168%,–
–,COc1ccc2c(CCCCCCCCCCCCCCO)c[nH]c2c1,82%,–
23 µM,COc1cccc2[nH]cc(CCCCCCCCCCCCCCCCO)c12,133%,–
207 µM,CCCCCCCCCCCCCCCc1c[nH]c2ccc(OC)cc12,–,–
–,OCCCCCCCCCCCCCCCCCCc1c[nH]c2ccccc12,113%,–
–,COc1ccc2[nH]cc(CCCCCCCCCCCCCCCCCCO)c2c1OC,106%,–
600 µM,Cc1c(C)c2c(c(C)c1O)CCC(C)(C(=O)O)O2 (centres undefined) [TROLOX],–,–
–,COc1cc2[nH]cc(CCCCCCCCCCCCCCCCCCO)c2cc1OC,116%,–
–,COc1ccc2[nH]cc(CCCCCCCCCCCCCCCCCCO)c2c1,169%,Activity (Homo sapiens [3]): inactive; Activity (Homo sapiens [4]): inactive; Activity [5]: > 70%; Activity [6]: > 70%; Activity [7]: > 70%; Activity [8]: 19%; Activity [9]: <=90%; Activity [10]: <=90%; Activity [11]: <=90%
34 µM,COc1ccc2c(CCCCCCCCCCCCCCCCO)c[nH]c2c1,135%,–
